Paper PMC7572827 (Clinical cancer research : an official journal of the …, 2020)
Values joined by “and” are separate entries in the source; they are usually repeats but may differ in a detail not shown here. Equal entries are not always repeated. “Also recorded” adds a separate entry of the source. Where two headings read alike, the source gives them in different places.

Experiments:
mCRPC = details: SWITCH phase 2 crossover study; cited from earlier work
[1] = Plasma pharmacokinetics by LC/MS/MS; details: steady-state, by ZEN-3694 dose level
[2] = Phase 1b/2a safety: treatment-related adverse events; type: in vivo, human
Summary of the method: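 Open-label, multicenter phase 1b/2 trial in progressive mCRPC patients resistant to abiraterone and/or enzalutamide. Test compound was given orally once daily, starting at 36 mg, with 3+3 escalation up to 144 mg daily. Expansion cohorts received 48 or 96 mg daily. All patients took enzalutamide 160 mg daily, with a 14-day enzalutamide lead-in if not already on it. Cycles were 28 days. Adverse events were graded by CTC v4.0, with assessments weekly in cycles 1–2, every 2 weeks in cycle 3, then every 4 weeks.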

[3] = test system: BET inhibitor target genes MYC, IL-8, CCR1, GPR183, IL1RN; test: Whole blood RNA expression of BET inhibitor target genes; type: in vivo, human
Summary of the method: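 mCRPC patients received the oral test compound once daily plus enzalutamide 160 mg daily. Whole blood RNA was sampled pre-dose and 2, 4, 6 and 24 h after the cycle 1 day 1 dose. Panel: MYC, IL-8, CCR1, GPR183, HEXIM1, IL1RN. Expression change was correlated with parent plus active metabolite exposure: AUC0–2 for MYC and GPR183, AUC0–4 for CCR1, IL1RN and IL-8. Exposure was measured by plasma LC/MS/MS.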

[4] = test system: metastatic castration-resistant prostate cancer (mCRPC); type: in vivo, human
MYC and AR-signaling = test: RNA-seq gene set enrichment analysis of paired metastatic tumor biopsies; type: in vivo, human; details: four patients, with enzalutamide, median eight weeks of treatment

Structure (SMILES): CNC(=O)c1ccc(N2C(=S)N(c3ccc(C#N)c(C(F)(F)F)c3)C(=O)C2(C)C)cc1F [enzalutamide]
- Median PFS, second line (mCRPC): 3.5 months
- Impact of ZEN-3694 on concentration [1]: no significant impact

Structure (SMILES): CNc1nc2ncc(-c3c(C)noc3C)cc2n1Cc1ccccc1 [ZEN-3694]
- Treatment-related AE all grades, patients: Fatigue ([2]; 36mg QD n=4): 1
- Treatment-related AE all grades, patients: Visual symptoms ([2]; 36mg QD n=4): 3
- Treatment-related AE all grades, patients: Weight loss & Abnormal WL ([2]; 36mg QD n=4): 1
- Treatment-related AE all grades, patients: Constipation ([2]; 48 mg QD n=21): 1
- Treatment-related AE all grades, patients: Decreased Appetite ([2]; 48 mg QD n=21): 2
- Treatment-related AE all grades, patients: Dysgeusia ([2]; 48 mg QD n=21): 2
- Treatment-related AE all grades, patients: Dyspepsia ([2]; 48 mg QD n=21): 1
- Treatment-related AE all grades, patients: Fatigue ([2]; 48 mg QD n=21): 8
- Treatment-related AE all grades, patients: Nausea ([2]; 48 mg QD n=21): 7
- Treatment-related AE all grades, patients: Photopsia ([2]; 48 mg QD n=21): 1
- Treatment-related AE all grades, patients: Photosensitivity ([2]; 48 mg QD n=21): 2
- Treatment-related AE all grades, patients: Rash maculopapular ([2]; 48 mg QD n=21): 3
- Treatment-related AE all grades, patients: Thrombocytopenia ([2]; 48 mg QD n=21): 1
- Treatment-related AE all grades, patients: Visual symptoms ([2]; 48 mg QD n=21): 12
- Treatment-related AE all grades, patients: Vomiting ([2]; 48 mg QD n=21): 1
- Treatment-related AE all grades, patients: Decreased Appetite ([2]; 72mg QD n=6): 1
- Treatment-related AE all grades, patients: Diarrhea ([2]; 72mg QD n=6): 1
- Treatment-related AE all grades, patients: Dizziness ([2]; 72mg QD n=6): 1
- Treatment-related AE all grades, patients: Dysgeusia ([2]; 72mg QD n=6): 0
- Treatment-related AE all grades, patients: Fatigue ([2]; 72mg QD n=6): 2
- Treatment-related AE all grades, patients: Nausea ([2]; 72mg QD n=6): 3
- Treatment-related AE all grades, patients: Taste disorder ([2]; 72mg QD n=6): 1
- Treatment-related AE all grades, patients: Thrombocytopenia ([2]; 72mg QD n=6): 2
- Treatment-related AE all grades, patients: Visual symptoms ([2]; 72mg QD n=6): 6
- Treatment-related AE all grades, patients: Weight loss & Abnormal WL ([2]; 72mg QD n=6): 1
- Treatment-related AE all grades, patients: Blood creatinine Increased ([2]; 96mg QD n=31): 3
- Treatment-related AE all grades, patients: Constipation ([2]; 96mg QD n=31): 3
- Treatment-related AE all grades, patients: Decreased Appetite ([2]; 96mg QD n=31): 10
- Treatment-related AE all grades, patients: Diarrhea ([2]; 96mg QD n=31): 5
- Treatment-related AE all grades, patients: Dizziness ([2]; 96mg QD n=31): 3
- Treatment-related AE all grades, patients: Dysgeusia ([2]; 96mg QD n=31): 10
- Treatment-related AE all grades, patients: Dyspepsia ([2]; 96mg QD n=31): 2
- Treatment-related AE all grades, patients: Fatigue ([2]; 96mg QD n=31): 13
- Treatment-related AE all grades, patients: Nasal congestion ([2]; 96mg QD n=31): 3
- Treatment-related AE all grades, patients: Nausea ([2]; 96mg QD n=31): 17
- Treatment-related AE all grades, patients: Photopsia ([2]; 96mg QD n=31): 3
- Treatment-related AE all grades, patients: Photosensitivity ([2]; 96mg QD n=31): 3
- Treatment-related AE all grades, patients: Rash ([2]; 96mg QD n=31): 3
- Treatment-related AE all grades, patients: Rash maculopapular ([2]; 96mg QD n=31): 1
- Treatment-related AE all grades, patients: Taste disorder ([2]; 96mg QD n=31): 3
- Treatment-related AE all grades, patients: Thrombocytopenia ([2]; 96mg QD n=31): 6
- Treatment-related AE all grades, patients: Vision blurred ([2]; 96mg QD n=31): 2
- Treatment-related AE all grades, patients: Visual symptoms ([2]; 96mg QD n=31): 17
- Treatment-related AE all grades, patients: Vomiting ([2]; 96mg QD n=31): 3
- Treatment-related AE all grades, patients: Weight loss & Abnormal WL ([2]; 96mg QD n=31): 3
- Dose-limiting toxicity ([2]; 96 mg/day dose level, Grade 3 nausea, cycle 1): One patient
- Treatment-related AE all grades, patients: Decreased Appetite ([2]; 120mg QD N=4): 3
- Treatment-related AE all grades, patients: Dysgeusia ([2]; 120mg QD N=4): 1
- Treatment-related AE all grades, patients: Fatigue ([2]; 120mg QD N=4): 3
- Treatment-related AE all grades, patients: Nausea ([2]; 120mg QD N=4): 3
- Treatment-related AE all grades, patients: Vision blurred ([2]; 120mg QD N=4): 1
- Treatment-related AE all grades, patients: Visual symptoms ([2]; 120mg QD N=4): 4
- Treatment-related AE all grades, patients: Vomiting ([2]; 120mg QD N=4): 1
- Treatment-related AE all grades, patients: Weight loss & Abnormal WL ([2]; 120mg QD N=4): 1
- Patients requiring dose reduction and/or discontinuation ([2]; 120 mg/day): 75%
- Treatment-related AE all grades, patients: Decreased Appetite ([2]; 144mg QD N=3): 2
- Treatment-related AE all grades, patients: Dysgeusia ([2]; 144mg QD N=3): 3
- Treatment-related AE all grades, patients: Fatigue ([2]; 144mg QD N=3): 1
- Treatment-related AE all grades, patients: Nausea ([2]; 144mg QD N=3): 2
- Treatment-related AE all grades, patients: Rash maculopapular ([2]; 144mg QD N=3): 1
- Treatment-related AE all grades, patients: Thrombocytopenia ([2]; 144mg QD N=3): 1
- Treatment-related AE all grades, patients: Visual symptoms ([2]; 144mg QD N=3): 2
- Treatment-related AE all grades, patients: Weight loss & Abnormal WL ([2]; 144mg QD N=3): 2
- Patients requiring dose reduction and/or discontinuation ([2]; 144 mg/day): 100%
- Treatment-related AE all grades, patients: Blood creatinine Increased ([2]; 6Dmg QD n=6): 2
- Treatment-related AE all grades, patients: Decreased Appetite ([2]; 6Dmg QD n=6): 2
- Treatment-related AE all grades, patients: Dysgeusia ([2]; 6Dmg QD n=6): 0
- Treatment-related AE all grades, patients: Fatigue ([2]; 6Dmg QD n=6): 1
- Treatment-related AE all grades, patients: Nausea ([2]; 6Dmg QD n=6): 2
- Treatment-related AE all grades, patients: Taste disorder ([2]; 6Dmg QD n=6): 1
- Treatment-related AE all grades, patients: Thrombocytopenia ([2]; 6Dmg QD n=6): 1
- Treatment-related AE all grades, patients: Visual symptoms ([2]; 6Dmg QD n=6): 4
- Treatment-related AE all grades, patients: Blood creatinine Increased ([2]; TOTAL n=75): 5 (6.7) n (%)
- Treatment-related AE all grades, patients: Constipation ([2]; TOTAL n=75): 4 (5.3) n (%)
- Treatment-related AE all grades, patients: Decreased Appetite ([2]; TOTAL n=75): 20 (26.7) n (%)
- Treatment-related AE all grades, patients: Diarrhea ([2]; TOTAL n=75): 6(8) n (%)
- Treatment-related AE all grades, patients: Dizziness ([2]; TOTAL n=75): 4 (5.3) n (%)
- Treatment-related AE all grades, patients: Dysgeusia ([2]; TOTAL n=75): 16 (21.3) n (%)
- Treatment-related AE all grades, patients: Dyspepsia ([2]; TOTAL n=75): 3(4) n (%)
- Treatment-related AE all grades, patients: Fatigue ([2]; TOTAL n=75): 29 (38.7) n (%)
- Treatment-related AE all grades, patients: Nasal congestion ([2]; TOTAL n=75): 3(4) n (%)
- Treatment-related AE all grades, patients: Nausea ([2]; TOTAL n=75): 34 (45.3) n (%)
- Treatment-related AE all grades, patients: Photopsia ([2]; TOTAL n=75): 4 (5.3) n (%)
- Treatment-related AE all grades, patients: Photosensitivity ([2]; TOTAL n=75): 5 (6.7) n (%)
- Treatment-related AE all grades, patients: Rash ([2]; TOTAL n=75): 3(4) n (%)
- Treatment-related AE all grades, patients: Rash maculopapular ([2]; TOTAL n=75): 5 (6.7) n (%)
- Treatment-related AE all grades, patients: Taste disorder ([2]; TOTAL n=75): 5 (6.7) n (%)
- Treatment-related AE all grades, patients: Thrombocytopenia ([2]; TOTAL n=75): 11 (14.7) n (%)
- Treatment-related AE all grades, patients: Vision blurred ([2]; TOTAL n=75): 3(4) n (%)
- Treatment-related AE all grades, patients: Visual symptoms ([2]; TOTAL n=75): 48 (64) n (%)
- Treatment-related AE all grades, patients: Vomiting ([2]; TOTAL n=75): 5 (6.7) n (%)
- Treatment-related AE all grades, patients: Weight loss & Abnormal WL ([2]; TOTAL n=75): 8(10.7) n (%)
- Maximum tolerated dose ([2]; ZEN-3694 36 to 144 mg daily with enzalutamide 160 mg daily): without reaching an MTD; also recorded: not reached
- Patients requiring dose reduction and/or treatment discontinuation due to adverse events ([2]; all dose levels, 24/75): 32%
- Patients with Grade ≥ 3 treatment-related adverse event ([2]; all dose levels, n=75, with enzalutamide): 18.7%
- Patients requiring dose reduction and/or discontinuation ([2]; doses from 36 mg – 96 mg/day): 10%−35%
- Recommended phase 2 dose ([2]; in combination with enzalutamide): 96 mg/day
- Grade ≥ 3 nausea ([2]; n=75, with enzalutamide): 4%
- Patients discontinued for adverse event ([2]; nine patients): 12%
- Mean difference in whole blood RNA expression of BETi targets ([3]; 4 hours post-ZEN-3694 dose, p ≤ 0.0001): up to 4 fold
- Decrease in whole blood mRNA levels of BET inhibitor target genes MYC, IL-8, CCR1, GPR183, IL1RN ([3]; dose-dependent, post-C1D1 dose): 2–4 fold
- Dose level at which decrease in BET inhibitor target gene expression plateaus ([3]; in vivo): ≥ 96 mg
- Duration of decrease in whole blood mRNA levels of BET inhibitor target genes ([3]; in vivo): at least 8 hours
- Patients remaining on treatment without progression at data cut-off ([4]; 7 patients): 9%
- Patients on treatment greater than 24 months without progression ([4]; four patients): 5%
- Median time to progression (TTP) ([4]; higher canonical AR transcriptional activity in baseline biopsy): 19 weeks
- Composite median radiographic or clinical progression-free survival ([4]; overall cohort): 5.5 months
- Median radiographic progression-free survival (rPFS) ([4]; overall cohort, with enzalutamide): 9.0 months and 9 months
- Median rPFS ([4]; patients that had progressed on abiraterone): 7.8 months
- Median rPFS ([4]; primary resistance to prior first-line AR targeted therapy, progression within 6 months, N = 12): 10.6 months
- Composite median PFS ([4]; primary resistance, progression within 16 weeks, N = 5): 10.6 months
- Composite median radiographic or clinical progression-free survival ([4]; prior progression on abiraterone): 5.5 months
- Median rPFS ([4]; radiographic progression at study entry): 7.8 months
- Median rPFS ([4]; serum PSA consistently rose beyond 12 weeks, N = 21): 7.2 months
- Median rPFS ([4]; tumors with high AR activity): 4.3 months
- Median rPFS ([4]; tumors with low AR score): 10.4 months
- Median TTP ([4]; without aggressive variant clinical features, p = 0.24): 5.5 months
- Gene set enrichment, on-treatment versus baseline tumor biopsies (MYC and AR-signaling): down-regulation of expression of MYC and AR-signaling

Structure (SMILES): C[C@]12CC[C@H](O)CC1=CC[C@@H]1[C@@H]2CC[C@]2(C)C(c3cccnc3)=CC[C@@H]12 [abiraterone]
- Median PFS, second line (mCRPC): 1.7 months
